{"source": "paper PMC6445238", "about": "(Drug Design, Development and Therapy, 2019)", "key": {"[1]": {"test_system": "dopaminergic neurons treated with MPTP", "conditions": "dose-dependent, ref unpublished data; cited from earlier work"}, "[2]": {"test_system": "alpha-synuclein oligomer, total tau, phosphor-tau", "assay": "MAD study, PD biomarkers", "format": "in vivo, human", "method_in_brief": "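Healthy male volunteers in the MAD part: young (19–45 y) or elderly (>60 y), randomized 6 active : 2 placebo per cohort, oral dosing once daily for 7 days. Blood and CSF sampled for alpha-synuclein oligomer, and CSF for total and phospho-tau, at day 1 predose and day 7, 1 h after last dose. CSF (about 2 mL) by lumbar puncture at L3–L4. Protein levels were measured by an external biomarker core.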"}, "[3]": {"assay": "MAD study, safety and tolerability", "format": "in vivo, human", "conditions": "N=6", "method_in_brief": "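MAD cohorts were 6 active and 2 placebo healthy males, dosed once daily for 7 days, confined day −1 to day 8, with follow-up on day 14. Safety was monitored by vital signs, clinical labs, 12-lead ECG, physical exams, and AEs reported by subjects or observed by investigators. AEs were coded with MedDRA 19.1. Counts are given as subjects with AEs, % of the safety population. Placebo subjects were pooled.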"}}}
{"smiles": "Cc1nn(Cc2ccc(Br)cc2)c(C)c1NC(=O)CSc1ccccc1", "note": "[KM-819]", "values": [{"measurement": "protection of dopaminergic neurons", "setting": "[1]", "result": "protect the dopaminergic neurons"}, {"measurement": "Alpha-synuclein oligomer, CSF, change from baseline (day 1 predose) to day 7, mean (SD)", "setting": "[2]; 30 mg QD, young", "result": "49.94 (72.09) pg/mL"}, {"measurement": "Alpha-synuclein oligomer, plasma, change from baseline (day 1 predose) to day 7, mean (SD)", "setting": "[2]; 30 mg QD, young", "result": "3,884.41 pg/mL"}, {"measurement": "Phosphor-tau, CSF, change from baseline (day 1 predose) to day 7, mean (SD)", "setting": "[2]; 30 mg QD, young", "result": "6.41 (19.04) pg/mL"}, {"measurement": "Total tau, CSF, change from baseline (day 1 predose) to day 7, mean (SD)", "setting": "[2]; 30 mg QD, young", "result": "60.30 (64.42) pg/mL"}, {"measurement": "Alpha-synuclein oligomer, CSF, change from baseline (day 1 predose) to day 7, mean (SD)", "setting": "[2]; 100 mg QD, young", "result": "−252.56 (643.49) pg/mL"}, {"measurement": "Alpha-synuclein oligomer, plasma, change from baseline (day 1 predose) to day 7, mean (SD)", "setting": "[2]; 100 mg QD, young", "result": "575.46 (18,379.46) pg/mL"}, {"measurement": "Phosphor-tau, CSF, change from baseline (day 1 predose) to day 7, mean (SD)", "setting": "[2]; 100 mg QD, young", "result": "0.21 (1.13) pg/mL"}, {"measurement": "Total tau, CSF, change from baseline (day 1 predose) to day 7, mean (SD)", "setting": "[2]; 100 mg QD, young", "result": "9.23 (15.82) pg/mL"}, {"measurement": "Alpha-synuclein oligomer, CSF, change from baseline (day 1 predose) to day 7, mean (SD)", "setting": "[2]; 200 mg QD, elderly", "result": "34.87 (51.42) pg/mL"}, {"measurement": "Alpha-synuclein oligomer, plasma, change from baseline (day 1 predose) to day 7, mean (SD)", "setting": "[2]; 200 mg QD, elderly", "result": "−11,712.09 pg/mL"}, {"measurement": "Phosphor-tau, CSF, change from baseline (day 1 predose) to day 7, mean (SD)", "setting": "[2]; 200 mg QD, elderly", "result": "5.16 (10.88) pg/mL"}, {"measurement": "Total tau, CSF, change from baseline (day 1 predose) to day 7, mean (SD)", "setting": "[2]; 200 mg QD, elderly", "result": "29.30 (100.07) pg/mL"}, {"measurement": "Alpha-synuclein oligomer, CSF, change from baseline (day 1 predose) to day 7, mean (SD)", "setting": "[2]; 200 mg QD, young", "result": "0.60 (18.22) pg/mL"}, {"measurement": "Alpha-synuclein oligomer, plasma, change from baseline (day 1 predose) to day 7, mean (SD)", "setting": "[2]; 200 mg QD, young", "result": "3,809.51 pg/mL"}, {"measurement": "Phosphor-tau, CSF, change from baseline (day 1 predose) to day 7, mean (SD)", "setting": "[2]; 200 mg QD, young", "result": "4.47 (7.88) pg/mL"}, {"measurement": "Total tau, CSF, change from baseline (day 1 predose) to day 7, mean (SD)", "setting": "[2]; 200 mg QD, young", "result": "−3.16 (15.01) pg/mL"}, {"measurement": "Alpha-synuclein oligomer, CSF, change from baseline (day 1 predose) to day 7, mean (SD)", "setting": "[2]; 400 mg QD, young", "result": "18.21 (103.83) pg/mL"}, {"measurement": "Alpha-synuclein oligomer, plasma, change from baseline (day 1 predose) to day 7, mean (SD)", "setting": "[2]; 400 mg QD, young", "result": "−64,843.29 pg/mL"}, {"measurement": "Phosphor-tau, CSF, change from baseline (day 1 predose) to day 7, mean (SD)", "setting": "[2]; 400 mg QD, young", "result": "6.70 (11.82) pg/mL"}, {"measurement": "Total tau, CSF, change from baseline (day 1 predose) to day 7, mean (SD)", "setting": "[2]; 400 mg QD, young", "result": "27.86 (66.07) pg/mL"}, {"measurement": "Abdominal discomfort, number of subjects (%)", "setting": "[3]; 30 mg QD 7 days, young", "result": 0}, {"measurement": "Abdominal pain, number of subjects (%)", "setting": "[3]; 30 mg QD 7 days, young", "result": 0}, {"measurement": "Anxiety, number of subjects (%)", "setting": "[3]; 30 mg QD 7 days, young", "result": 0}, {"measurement": "Back pain, number of subjects (%)", "setting": "[3]; 30 mg QD 7 days, young", "result": 0}, {"measurement": "Diarrhea, number of subjects (%)", "setting": "[3]; 30 mg QD 7 days, young", "result": 0}, {"measurement": "Dizziness, number of subjects (%)", "setting": "[3]; 30 mg QD 7 days, young", "result": "1 (16.7)"}, {"measurement": "Epistaxis, number of subjects (%)", "setting": "[3]; 30 mg QD 7 days, young", "result": 0}, {"measurement": "Erythema of eyelid, number of subjects (%)", "setting": "[3]; 30 mg QD 7 days, young", "result": 0}, {"measurement": "Erythema, number of subjects (%)", "setting": "[3]; 30 mg QD 7 days, young", "result": 0}, {"measurement": "Headache, number of subjects (%)", "setting": "[3]; 30 mg QD 7 days, young", "result": "2 (33.3)"}, {"measurement": "Hyperbilirubinemia, number of subjects (%)", "setting": "[3]; 30 mg QD 7 days, young", "result": 0}, {"measurement": "Hyperhidrosis, number of subjects (%)", "setting": "[3]; 30 mg QD 7 days, young", "result": 0}, {"measurement": "Hypoesthesia, number of subjects (%)", "setting": "[3]; 30 mg QD 7 days, young", "result": 0}, {"measurement": "Insomnia, number of subjects (%)", "setting": "[3]; 30 mg QD 7 days, young", "result": 0}, {"measurement": "Muscle hemorrhage, number of subjects (%)", "setting": "[3]; 30 mg QD 7 days, young", "result": 0}, {"measurement": "Musculoskeletal stiffness, number of subjects (%)", "setting": "[3]; 30 mg QD 7 days, young", "result": 0}, {"measurement": "Nausea, number of subjects (%)", "setting": "[3]; 30 mg QD 7 days, young", "result": "2 (33.3)"}, {"measurement": "Neck pain, number of subjects (%)", "setting": "[3]; 30 mg QD 7 days, young", "result": 0}, {"measurement": "Oropharyngeal pain, number of subjects (%)", "setting": "[3]; 30 mg QD 7 days, young", "result": 0}, {"measurement": "Subjects with any TEAEs, number of subjects (%)", "setting": "[3]; 30 mg QD 7 days, young", "result": "2 (33.3)"}, {"measurement": "Vomiting, number of subjects (%)", "setting": "[3]; 30 mg QD 7 days, young", "result": "2 (33.3)"}, {"measurement": "Abdominal discomfort, number of subjects (%)", "setting": "[3]; 100 mg QD 7 days, young", "result": 0}, {"measurement": "Abdominal pain, number of subjects (%)", "setting": "[3]; 100 mg QD 7 days, young", "result": 0}, {"measurement": "Anxiety, number of subjects (%)", "setting": "[3]; 100 mg QD 7 days, young", "result": 0}, {"measurement": "Back pain, number of subjects (%)", "setting": "[3]; 100 mg QD 7 days, young", "result": "2 (33.3)"}, {"measurement": "Diarrhea, number of subjects (%)", "setting": "[3]; 100 mg QD 7 days, young", "result": 0}, {"measurement": "Dizziness, number of subjects (%)", "setting": "[3]; 100 mg QD 7 days, young", "result": "1 (16.7)"}, {"measurement": "Epistaxis, number of subjects (%)", "setting": "[3]; 100 mg QD 7 days, young", "result": 0}, {"measurement": "Erythema of eyelid, number of subjects (%)", "setting": "[3]; 100 mg QD 7 days, young", "result": 0}, {"measurement": "Erythema, number of subjects (%)", "setting": "[3]; 100 mg QD 7 days, young", "result": 0}, {"measurement": "Headache, number of subjects (%)", "setting": "[3]; 100 mg QD 7 days, young", "result": "1 (16.7)"}, {"measurement": "Hyperbilirubinemia, number of subjects (%)", "setting": "[3]; 100 mg QD 7 days, young", "result": 0}, {"measurement": "Hyperhidrosis, number of subjects (%)", "setting": "[3]; 100 mg QD 7 days, young", "result": 0}, {"measurement": "Hypoesthesia, number of subjects (%)", "setting": "[3]; 100 mg QD 7 days, young", "result": 0}, {"measurement": "Insomnia, number of subjects (%)", "setting": "[3]; 100 mg QD 7 days, young", "result": 0}, {"measurement": "Muscle hemorrhage, number of subjects (%)", "setting": "[3]; 100 mg QD 7 days, young", "result": 0}, {"measurement": "Musculoskeletal stiffness, number of subjects (%)", "setting": "[3]; 100 mg QD 7 days, young", "result": 0}, {"measurement": "Nausea, number of subjects (%)", "setting": "[3]; 100 mg QD 7 days, young", "result": "1 (16.7)"}, {"measurement": "Neck pain, number of subjects (%)", "setting": "[3]; 100 mg QD 7 days, young", "result": 0}, {"measurement": "Oropharyngeal pain, number of subjects (%)", "setting": "[3]; 100 mg QD 7 days, young", "result": 0}, {"measurement": "Subjects with any TEAEs, number of subjects (%)", "setting": "[3]; 100 mg QD 7 days, young", "result": "4 (66.7)"}, {"measurement": "Vomiting, number of subjects (%)", "setting": "[3]; 100 mg QD 7 days, young", "result": 0}, {"measurement": "Abdominal discomfort, number of subjects (%)", "setting": "[3]; 200 mg QD 7 days, elderly", "result": 0}]}
